In brackets after ≈: the same amount, converted by molar mass.
Key:
Assay type in all cases: functional
[1] = system: Trichophyton mentagrophytes; experiment: Antimicrobial activity against Trichophyton mentagrophytes after 96 hrs by microbroth dilution method
Method in brief: (§1)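 Broth microdilution per NCCLS guidelines. Bacteria in Mueller-Hinton broth; fungi in MOPS-buffered RPMI 1640. Test compounds at 50-0.36 µg/mL, standard drugs over 32-0.0018 µg/mL. Inoculum 1-5 × 10^3 cells/mL, 35 °C in a moist chamber. A492 read at 24 h for bacteria, 48 h for C. albicans, 72 h for A. fumigatus, C. neoformans and S. schenckii, 96 h for T. mentagrophytes. MIC taken as 90% growth inhibition relative to growth control.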

[2] = system: Klebsiella pneumoniae; experiment: Antimicrobial activity against Klebsiella pneumoniae ATCC 27736 after 24 hrs by microbroth dilution method; conditions: ATCC 27736, 24 h; method in brief: as §1
[3] = system: Pseudomonas aeruginosa; experiment: Antimicrobial activity against Pseudomonas aeruginosa ATCC BAA-427 after 24 hrs by microbroth dilution method; conditions: ATCC BAA-427, 24 h; method in brief: as §1
[4] = system: Cryptococcus neoformans; experiment: Antimicrobial activity against Cryptococcus neoformans after 72 hrs by microbroth dilution method; method in brief: as §1
[5] = system: Sporothrix schenckii; experiment: Antimicrobial activity against Sporothrix schenckii after 72 hrs by microbroth dilution method; method in brief: as §1
[6] = system: Staphylococcus aureus; experiment: Antimicrobial activity against methicillin-resistant Staphylococcus aureus after 24 hrs by microbroth dilution method
Method in brief: (§2)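 Microbroth dilution in Mueller Hinton broth, following NCCLS guidelines. Test compounds were run at 50-0.36 µg/mL against an initial inoculum of 1-5 × 10^3 cells/mL. Plates were incubated in a moist chamber at 35 °C, and absorbance at 492 nm was read after 24 h. MIC was taken as 90% growth inhibition relative to the growth control.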

[7] = system: Staphylococcus aureus; experiment: Antimicrobial activity against Staphylococcus aureus ATCC 25923 after 24 hrs by microbroth dilution method; conditions: ATCC 25923, 24 h; method in brief: as §1
[8] = system: Aspergillus fumigatus; experiment: Antimicrobial activity against Aspergillus fumigatus after 72 hrs by microbroth dilution method; method in brief: as §1
[9] = system: Staphylococcus aureus; experiment: Antimicrobial activity against vancomycin-resistant Staphylococcus aureus after 24 hrs by microbroth dilution method; method in brief: as §2
[10] = system: Escherichia coli; experiment: Antimicrobial activity against Escherichia coli ATCC 9637 after 24 hrs by microbroth dilution method; conditions: ATCC 9637, 24 h; method in brief: as §1
[11] = system: Candida albicans; experiment: Antimicrobial activity against Candida albicans after 48 hrs by microbroth dilution method; method in brief: as §1

In the case of `CC(C)CCO[C@@H]1C=CC(=O)[C@@H](Cn2cc(CCCN3C(=O)c4ccccc4C3=O)nn2)O1`, the MIC [1] was 25 µg/mL (≈ 55.2 µM), the MIC [2] was > 50 µg/mL and the MIC [3] was > 50 µg/mL. For the same compound, the MIC [4] was 50 µg/mL (≈ 110 µM), the MIC [5] was 50 µg/mL (≈ 110 µM) and the MIC [6] was 25 µg/mL (≈ 55.2 µM). For the same compound, the MIC [7] was 6.25 µg/mL (≈ 13.8 µM), the MIC [8] was > 50 µg/mL and the MIC [9] was 25 µg/mL (≈ 55.2 µM). For the same compound, the MIC [10] was > 50 µg/mL and the MIC [11] was 25 µg/mL (≈ 55.2 µM).
In the case of `CC(C)CCO[C@@H]1C=CC(=O)[C@@H](Cn2ccnn2)O1`, the MIC [1] was > 50 µg/mL, the MIC [2] was > 50 µg/mL and the MIC [3] was > 50 µg/mL. The MIC [4] was 50 µg/mL (≈ 188 µM), the MIC [5] was > 50 µg/mL and the MIC [6] was > 50 µg/mL. The MIC [7] was 25 µg/mL (≈ 94.2 µM), the MIC [8] was > 50 µg/mL and the MIC [9] was > 50 µg/mL. The MIC [10] was 50 µg/mL (≈ 188 µM) and the MIC [11] was 50 µg/mL (≈ 188 µM).
In the case of `CC(C)CCO[C@@H]1C=CC(=O)[C@@H](Cn2cc(CCn3cc(C4CC4)nn3)nn2)O1`, the MIC [1] was > 50 µg/mL, the MIC [2] was > 50 µg/mL and the MIC [3] was > 50 µg/mL. The MIC [4] was 50 µg/mL (≈ 125 µM), the MIC [5] was > 50 µg/mL and the MIC [6] was > 50 µg/mL. The MIC [7] was 25 µg/mL (≈ 62.4 µM), the MIC [8] was > 50 µg/mL and the MIC [9] was > 50 µg/mL. The MIC [10] was > 50 µg/mL and the MIC [11] was 50 µg/mL (≈ 125 µM).
In the case of `CC(C)CCO[C@@H]1C=CC(=O)[C@@H](Cn2cc(CCn3cc(-c4ccccc4)nn3)nn2)O1`, the MIC [1] was 50 µg/mL (≈ 115 µM), the MIC [2] was > 50 µg/mL and the MIC [3] was > 50 µg/mL. The MIC [4] was 50 µg/mL (≈ 115 µM), the MIC [5] was 50 µg/mL (≈ 115 µM) and the MIC [6] was > 50 µg/mL. For the same compound, the MIC [7] was 50 µg/mL (≈ 115 µM), the MIC [8] was > 50 µg/mL and the MIC [9] was > 50 µg/mL. For the same compound, the MIC [10] was > 50 µg/mL and the MIC [11] was 50 µg/mL (≈ 115 µM).
In the case of `CC1(C)S[C@@H]2[C@H](NC(=O)[C@H](N)c3ccccc3)C(=O)N2[C@H]1C(=O)O` [AMPICILLIN], the MIC [2] was 12.5 µg/mL (≈ 35.8 µM), the MIC [3] was > 50 µg/mL and the MIC [6] was 0.78 µg/mL (≈ 2.23 µM). For the same compound, the MIC [7] was 12.5 µg/mL (≈ 35.8 µM), the MIC [9] was 0.78 µg/mL (≈ 2.23 µM) and the MIC [10] was 50 µg/mL (≈ 143 µM).
In the case of `O=C(O)c1cn(C2CC2)c2cc(N3CCNCC3)c(F)cc2c1=O` [CIPROFLOXACIN], the MIC [2] was 0.01 µg/mL (≈ 0.0302 µM), the MIC [3] was 0.09 µg/mL (≈ 0.272 µM) and the MIC [6] was 0.38 µg/mL (≈ 1.15 µM). For the same compound, the MIC [7] was 0.09 µg/mL (≈ 0.272 µM) and the MIC [9] was 0.38 µg/mL (≈ 1.15 µM).
`Clc1ccccc1C(c1ccccc1)(c1ccccc1)n1ccnc1` [CLOTRIMAZOLE] gave an MIC [1] of 2 µg/mL (≈ 5.8 µM), an MIC [4] of 0.25 µg/mL (≈ 0.725 µM) and an MIC [5] of 4 µg/mL (≈ 11.6 µM). It also gave an MIC [8] of 8 µg/mL (≈ 23.2 µM) and an MIC [11] of 0.25 µg/mL (≈ 0.725 µM).
`OC(Cn1cncn1)(Cn1cncn1)c1ccc(F)cc1F` [FLUCONAZOLE] gave an MIC [1] of 16 µg/mL (≈ 52.2 µM), an MIC [4] of 2 µg/mL (≈ 6.53 µM) and an MIC [5] of 4 µg/mL (≈ 13.1 µM). For the same compound, the MIC [8] was > 32 µg/mL and the MIC [11] was 1 µg/mL (≈ 3.27 µM).
`Nc1nc(=O)[nH]cc1F` [FLUCYTOSINE] was tested, and the MIC [1] was > 32 µg/mL, the MIC [4] was 0.13 µg/mL (≈ 1.01 µM) and the MIC [5] was > 32 µg/mL. The MIC [8] was > 32 µg/mL and the MIC [11] was 0.25 µg/mL (≈ 1.94 µM).
`CN[C@@H]1[C@@H](O)[C@@H](O[C@@H]2[C@@H](O)[C@H](O[C@H]3O[C@H]([C@@H](C)NC)CC[C@H]3N)[C@@H](N)C[C@H]2N)OC[C@]1(C)O` [GENTAMICIN C1] was tested, and the MIC [2] was 1.56 µg/mL (≈ 3.27 µM), the MIC [3] was 0.39 µg/mL (≈ 0.817 µM) and the MIC [6] was 1.56 µg/mL (≈ 3.27 µM). The MIC [7] was 0.39 µg/mL (≈ 0.817 µM), the MIC [9] was 1.56 µg/mL (≈ 3.27 µM) and the MIC [10] was 1.56 µg/mL (≈ 3.27 µM).
In the case of `COc1cccc(OC)c1C(=O)N[C@@H]1C(=O)N2[C@@H]1SC(C)(C)[C@@H]2C(=O)O` [METHICILLIN], the MIC [2] was 6.25 µg/mL (≈ 16.4 µM), the MIC [3] was > 50 µg/mL and the MIC [7] was 0.04 µg/mL (≈ 0.105 µM). The MIC [10] was 50 µg/mL (≈ 131 µM).
For `Clc1ccc(COC(Cn2ccnc2)c2ccc(Cl)cc2Cl)c(Cl)c1` (centres undefined) [MICONAZOLE], the MIC [1] was 0.78 µg/mL (≈ 1.87 µM), the MIC [4] was 12.5 µg/mL (≈ 30 µM) and the MIC [5] was 3.12 µg/mL (≈ 7.5 µM). For the same compound, the MIC [8] was 12.5 µg/mL (≈ 30 µM) and the MIC [11] was 25 µg/mL (≈ 60.1 µM).
With `CN[C@H](CC(C)C)C(=O)N[C@H]1C(=O)N[C@@H](CC(N)=O)C(=O)N[C@H]2C(=O)N[C@H]3C(=O)N[C@H](C(=O)N[C@H](C(=O)O)c4cc(O)cc(O)c4-c4cc3ccc4O)[C@H](O)c3ccc(c(Cl)c3)Oc3cc2cc(c3O[C@@H]2O[C@H](CO)[C@@H](O)[C@H](O)[C@H]2O[C@H]2C[C@](C)(N)[C@H](O)[C@H](C)O2)Oc2ccc(cc2Cl)[C@H]1O` [VANCOMYCIN] the MIC [2] was 12.5 µg/mL (≈ 8.63 µM), the MIC [3] was > 50 µg/mL and the MIC [7] was 12.5 µg/mL (≈ 8.63 µM). For the same compound, the MIC [10] was 12.5 µg/mL (≈ 8.63 µM).

— ChEMBL document CHEMBL3286335, “Synthesis of 2,3,6-trideoxy sugar triazole hybrids as potential new broad spectrum antimicrobial agents” (Eur J Med Chem, 2014)
